Reference: ChEMBL document CHEMBL1139009, “Analogues of neurohypophyseal hormones, oxytocin and arginine vasopressin, conformationally restricted in the N-terminal part of the molecule” (J Med Chem, 2006)

Key:
[1] = species on record: Rattus norvegicus; test: Antidiuretic activity against V2 receptor in Wistar rat at antidiuresis half life of 60 min; format: functional, Urine
[2] = biological target: Vasopressin V1a receptor (Rattus norvegicus) (UniProt P30560); test: Pressor activity against V1a receptor in Wistar rat
Vasopressin V1a receptor (Rattus norvegicus), sequence (P30560 whole entry, looked up): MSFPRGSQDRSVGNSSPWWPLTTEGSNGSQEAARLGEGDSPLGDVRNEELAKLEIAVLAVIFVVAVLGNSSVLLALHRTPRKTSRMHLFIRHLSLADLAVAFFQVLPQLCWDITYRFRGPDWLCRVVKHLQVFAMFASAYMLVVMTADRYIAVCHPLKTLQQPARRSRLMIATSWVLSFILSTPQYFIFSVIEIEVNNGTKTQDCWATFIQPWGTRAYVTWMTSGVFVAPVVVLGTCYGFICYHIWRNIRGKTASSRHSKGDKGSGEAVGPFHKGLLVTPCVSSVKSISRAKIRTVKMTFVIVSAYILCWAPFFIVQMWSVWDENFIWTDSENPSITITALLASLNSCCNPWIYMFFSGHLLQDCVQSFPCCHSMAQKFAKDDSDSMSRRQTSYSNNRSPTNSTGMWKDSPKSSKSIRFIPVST

[3] = biological target: T1, Oxytocin receptor (Rattus norvegicus, UniProt P70536); test: (§1) Uterotonic activity against OT receptor in Wistar rat in absence of magnesium; format: functional
T1 sequence (P70536 whole entry): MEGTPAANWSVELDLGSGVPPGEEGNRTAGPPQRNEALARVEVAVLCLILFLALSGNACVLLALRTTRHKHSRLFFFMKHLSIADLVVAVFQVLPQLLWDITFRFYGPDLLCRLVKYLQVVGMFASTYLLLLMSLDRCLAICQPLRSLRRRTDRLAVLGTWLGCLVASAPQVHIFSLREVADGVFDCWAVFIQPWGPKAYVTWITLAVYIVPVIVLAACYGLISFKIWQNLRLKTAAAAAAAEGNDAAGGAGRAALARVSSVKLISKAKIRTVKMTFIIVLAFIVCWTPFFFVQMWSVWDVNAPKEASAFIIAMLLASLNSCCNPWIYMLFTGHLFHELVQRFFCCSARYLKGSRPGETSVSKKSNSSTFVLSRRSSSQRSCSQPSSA
How it was run: (§2)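 Isolated uterus from female Wistar rats estrogenized 48 h beforehand, tested in vitro without magnesium ions. Synthetic oxytocin served as standard. Dose-response curves from single administrations or cumulative dosing without washing. Values are means of three to five separate experiments.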

[4] = biological target: T2, Oxytocin receptor (Rattus norvegicus) (UniProt P70536); test: as §1; format: functional; how it was run: as §2
T2 sequence (whole entry): T1 sequence (P70536 whole entry)

[5] = species on record: Rattus norvegicus; test: Antidiuretic activity against V2 receptor in Wistar rat at antidiuresis half life of 200 min; format: functional, Urine

Row | Structure (SMILES) | Activity [1] | pressor activity [2] | also measured
1 | CC(C)C[C@H](NC(=O)[C@@H]1CCCN1C(=O)[C@@H]1CSSC2(CCCCC2)CC(=O)N2CCN(C(=O)[C@@H]2Cc2ccccc2)[C@@H](Cc2ccccc2)C(=O)N[C@@H](CCC(N)=O)C(=O)N[C@@H](CC(N)=O)C(=O)N1)C(=O)NCC(N)=O [listing 1 of 2 here] | <0.04 IU/mg |  | 
2 | CC(C)[C@@H]1NC(=O)[C@H](C)N(Cc2ccccc2)C(=O)[C@H](Cc2ccc(O)cc2)NC(=O)CCSSC[C@H](C(=O)N2CCC[C@H]2C(=O)N[C@@H](CCCN=C(N)N)C(=O)NCC(N)=O)NC(=O)[C@H](CC(N)=O)NC1=O |  | 0 IU/mg | 
3 | CC(C)C[C@H](NC(=O)[C@@H]1CCCN1C(=O)[C@H]1CSSCCC(=O)N2CCN(C(=O)[C@@H]2Cc2ccccc2)[C@@H](Cc2ccccc2)C(=O)N[C@@H](CCC(N)=O)C(=O)N[C@@H](CC(N)=O)C(=O)N1)C(=O)NCC(N)=O |  | 0 IU/mg | 
4 | CC(C)C[C@H](NC(=O)[C@@H]1CCCN1C(=O)[C@H]1CSSC[C@@H](N)C(=O)N2CCN(C(=O)[C@@H]2Cc2ccccc2)[C@@H](Cc2ccccc2)C(=O)N[C@@H](CCC(N)=O)C(=O)N[C@@H](CC(N)=O)C(=O)N1)C(=O)NCC(N)=O |  | 0 IU/mg | 
5 | CC(C)[C@@H]1NC(=O)[C@H](C)N(Cc2ccccc2)C(=O)[C@H](Cc2ccc(O)cc2)NC(=O)[C@@H](N)CSSC[C@@H](C(=O)N2CCC[C@H]2C(=O)N[C@@H](CCCN=C(N)N)C(=O)NCC(N)=O)NC(=O)[C@H](CC(N)=O)NC1=O | <0.04 IU/mg |  | 
6 | CC(C)C[C@H](NC(=O)[C@@H]1CCCN1C(=O)[C@@H]1CSSCCC(=O)N2CCN(C(=O)[C@@H]2Cc2ccccc2)[C@@H](Cc2ccccc2)C(=O)N[C@@H](CCC(N)=O)C(=O)N[C@@H](CC(N)=O)C(=O)N1)C(=O)NCC(N)=O [listing 1 of 2 here] |  |  | pA2 [3]: 6.5
7 | NC(=O)CC[C@@H]1NC(=O)[C@H](Cc2ccccc2)NC(=O)[C@H](Cc2ccc(O)cc2)NC(=O)[C@@](N)(CO)CSSC[C@H](C(=O)N2CCC[C@H]2C(=O)N[C@@H](CCCN=C(N)N)C(=O)NCC(N)=O)NC(=O)[C@H](CC(N)=O)NC1=O |  | 0.18 IU/mg | 
8 | CC(C)C[C@H](NC(=O)[C@@H]1CCCN1C(=O)[C@@H]1CSSC2(CCCCC2)CC(=O)N2CCN(C(=O)[C@@H]2Cc2ccccc2)[C@@H](Cc2ccccc2)C(=O)N[C@@H](CCC(N)=O)C(=O)N[C@@H](CC(N)=O)C(=O)N1)C(=O)NCC(N)=O [listing 2 of 2 here] |  |  | pA2 [3]: 6.72
9 | CC(C)C[C@H](NC(=O)[C@@H]1CCCN1C(=O)[C@@H]1CSSCCC(=O)N2CCN(C(=O)[C@@H]2Cc2ccccc2)[C@@H](Cc2ccccc2)C(=O)N[C@@H](CCC(N)=O)C(=O)N[C@@H](CC(N)=O)C(=O)N1)C(=O)NCC(N)=O [listing 2 of 2 here] | <0.04 IU/mg |  | 
10 | CC(C)[C@@H]1NC(=O)[C@H](C)N(Cc2ccccc2)C(=O)[C@H](Cc2ccc(O)cc2)NC(=O)CC2(CCCCC2)SSC[C@@H](C(=O)N2CCC[C@H]2C(=O)N[C@@H](CCCN=C(N)N)C(=O)NCC(N)=O)NC(=O)[C@H](CC(N)=O)NC1=O | <0.04 IU/mg |  | 
11 | CC(C)[C@@H]1NC(=O)[C@H](C)N(Cc2ccccc2)C(=O)[C@H](Cc2ccc(O)cc2)NC(=O)[C@H](N)CSSC[C@H](C(=O)N2CCC[C@H]2C(=O)N[C@@H](CCCN=C(N)N)C(=O)NCC(N)=O)NC(=O)[C@H](CC(N)=O)NC1=O |  | 0 IU/mg | 
12 | CC(C)[C@@H]1NC(=O)[C@H](C)N(Cc2ccccc2)C(=O)[C@H](Cc2ccc(O)cc2)NC(=O)CC2(CCCCC2)SSC[C@H](C(=O)N2CCC[C@H]2C(=O)N[C@@H](CCCN=C(N)N)C(=O)NCC(N)=O)NC(=O)[C@H](CC(N)=O)NC1=O |  | 0 IU/mg | Activity [4]: 0 IU/mg
13 | CC(C)C[C@H](NC(=O)[C@@H]1CCCN1C(=O)[C@H]1CSSC2(CCCCC2)CC(=O)N2CCN(C(=O)[C@@H]2Cc2ccccc2)[C@@H](Cc2ccccc2)C(=O)N[C@@H](CCC(N)=O)C(=O)N[C@@H](CC(N)=O)C(=O)N1)C(=O)NCC(N)=O |  | 0 IU/mg | 
14 | CC(C)C[C@H](NC(=O)[C@@H]1CCCN1C(=O)[C@@H]1CSSC[C@H](N)C(=O)N2CCN(C(=O)[C@@H]2Cc2ccccc2)[C@@H](Cc2ccccc2)C(=O)N[C@@H](CCC(N)=O)C(=O)N[C@@H](CC(N)=O)C(=O)N1)C(=O)NCC(N)=O [listing 1 of 2 here] |  |  | pA2 [3]: 6.82
15 | CC(C)[C@@H]1NC(=O)[C@H](C)N(Cc2ccccc2)C(=O)[C@H](Cc2ccc(O)cc2)NC(=O)CCSSC[C@@H](C(=O)N2CCC[C@H]2C(=O)N[C@@H](CCCN=C(N)N)C(=O)NCC(N)=O)NC(=O)[C@H](CC(N)=O)NC1=O | <0.04 IU/mg |  | 
16 | NC(=O)CC[C@@H]1NC(=O)[C@H](Cc2ccccc2)NC(=O)[C@H](Cc2ccc(O)cc2)NC(=O)[C@@](N)(CO)CSSC[C@@H](C(=O)N2CCC[C@H]2C(=O)N[C@@H](CCCN=C(N)N)C(=O)NCC(N)=O)NC(=O)[C@H](CC(N)=O)NC1=O [listing 1 of 2 here] |  |  | pA2 [3]: 6.4
17 | CC(C)C[C@H](NC(=O)[C@@H]1CCCN1C(=O)[C@@H]1CSSC[C@H](N)C(=O)N2CCN(C(=O)[C@@H]2Cc2ccccc2)[C@@H](Cc2ccccc2)C(=O)N[C@@H](CCC(N)=O)C(=O)N[C@@H](CC(N)=O)C(=O)N1)C(=O)NCC(N)=O [listing 2 of 2 here] | <0.04 IU/mg |  | 
18 | NC(=O)CC[C@@H]1NC(=O)[C@H](Cc2ccccc2)NC(=O)[C@H](Cc2ccc(O)cc2)NC(=O)[C@@](N)(CO)CSSC[C@@H](C(=O)N2CCC[C@H]2C(=O)N[C@@H](CCCN=C(N)N)C(=O)NCC(N)=O)NC(=O)[C@H](CC(N)=O)NC1=O [listing 2 of 2 here] | 4.5 IU/mg |  | Activity [5]: 22.5 IU/mg
